# System: SF-539
# Assay: Growth inhibition of human SF-539 cells measured after 48 hrs by sulforhodamine B assay
# Format: functional
# Settings: not given
# Procedure, shortened: (§1)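 Panel of 39 human cancer cell lines tested at the Japanese Foundation for Cancer Research. Five concentrations per compound, spanning 10⁻¹¹–10⁻⁷ M, 10⁻¹⁰–10⁻⁶ M or 10⁻⁸–10⁻⁴ M, were used to build dose-response curves. GI₅₀ is the concentration giving 50% growth inhibition relative to control.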
row,Compound,GI50 [nM]
1,CC(C)[C@H]1NC(=O)C[C@H]2/C=C/CCSSC[C@@H](NC1=O)C(=O)N[C@H](Cc1ccccc1)C(=O)NCC(=O)O2,3.3

# System: HCC 2998
# Assay: Growth inhibition of human HCC 2998 cells measured after 48 hrs by sulforhodamine B assay
# Format: functional
# Settings: not given
# Procedure, shortened: as §1
row,GI50 [nM],Compound
1,3.2,CC(C)[C@H]1NC(=O)C[C@H]2/C=C/CCSSC[C@@H](NC1=O)C(=O)N[C@H](Cc1ccccc1)C(=O)NCC(=O)O2

# System: not listed separately
# Assay: Growth inhibition of human HBC5 cells measured after 48 hrs by sulforhodamine B assay
# Format: functional
# Settings: not given
# Procedure, shortened: as §1
row,Compound,GI50 [nM]
1,CC(C)[C@H]1NC(=O)C[C@H]2/C=C/CCSSC[C@@H](NC1=O)C(=O)N[C@H](Cc1ccccc1)C(=O)NCC(=O)O2,84

# System: MKN-74
# Assay: Growth inhibition of human MKN-74 cells measured after 48 hrs by sulforhodamine B assay
# Format: functional
# Settings: not given
# Procedure, shortened: as §1
row,GI50 [nM],Compound
1,5.9,CC(C)[C@H]1NC(=O)C[C@H]2/C=C/CCSSC[C@@H](NC1=O)C(=O)N[C@H](Cc1ccccc1)C(=O)NCC(=O)O2

# System: not listed separately
# Assay: Growth inhibition of human HBC4 cells measured after 48 hrs by sulforhodamine B assay
# Format: functional
# Settings: not given
# Procedure, shortened: as §1
row,Compound,GI50 [nM]
1,CC(C)[C@H]1NC(=O)C[C@H]2/C=C/CCSSC[C@@H](NC1=O)C(=O)N[C@H](Cc1ccccc1)C(=O)NCC(=O)O2,37

# System: PC-3
# Assay: Growth inhibition of human PC-3 cells measured after 48 hrs by sulforhodamine B assay
# Format: functional
# Settings: not given
# Procedure, shortened: as §1
row,GI50 [nM],Compound
1,5.7,CC(C)[C@H]1NC(=O)C[C@H]2/C=C/CCSSC[C@@H](NC1=O)C(=O)N[C@H](Cc1ccccc1)C(=O)NCC(=O)O2

# System: OVCAR-5
# Assay: Growth inhibition of human OVCAR-5 cells measured after 48 hrs by sulforhodamine B assay
# Format: functional
# Settings: not given
# Procedure, shortened: as §1
row,GI50 [nM],Compound
1,6.8,CC(C)[C@H]1NC(=O)C[C@H]2/C=C/CCSSC[C@@H](NC1=O)C(=O)N[C@H](Cc1ccccc1)C(=O)NCC(=O)O2

# System: HT-29
# Assay: Growth inhibition of human HT-29 cells measured after 48 hrs by sulforhodamine B assay
# Format: functional
# Settings: not given
# Procedure, shortened: as §1
row,GI50 [nM],Compound
1,3,CC(C)[C@H]1NC(=O)C[C@H]2/C=C/CCSSC[C@@H](NC1=O)C(=O)N[C@H](Cc1ccccc1)C(=O)NCC(=O)O2

# System: NCI-H226
# Assay: Growth inhibition of human NCI-H226 cells measured after 48 hrs by sulforhodamine B assay
# Format: functional
# Settings: not given
# Procedure, shortened: as §1
row,GI50 [nM],Compound
1,4.8,CC(C)[C@H]1NC(=O)C[C@H]2/C=C/CCSSC[C@@H](NC1=O)C(=O)N[C@H](Cc1ccccc1)C(=O)NCC(=O)O2

# System: OVCAR-3
# Assay: Growth inhibition of human OVCAR-3 cells measured after 48 hrs by sulforhodamine B assay
# Format: functional
# Settings: not given
# Procedure, shortened: as §1
row,GI50 [nM],Compound
1,17,CC(C)[C@H]1NC(=O)C[C@H]2/C=C/CCSSC[C@@H](NC1=O)C(=O)N[C@H](Cc1ccccc1)C(=O)NCC(=O)O2

# System: not listed separately
# Assay: Growth inhibition of human BSY1 cells measured after 48 hrs by sulforhodamine B assay
# Format: functional
# Settings: BSY-1
# Procedure, shortened: as §1
row,Compound,GI50 [nM]
1,CC(C)[C@H]1NC(=O)C[C@H]2/C=C/CCSSC[C@@H](NC1=O)C(=O)N[C@H](Cc1ccccc1)C(=O)NCC(=O)O2,36

# System: HCT-116
# Assay: Growth inhibition of human HCT-116 cells measured after 48 hrs by sulforhodamine B assay
# Format: functional
# Settings: not given
# Procedure, shortened: as §1
row,GI50 [nM],Compound
1,2.6,CC(C)[C@H]1NC(=O)C[C@H]2/C=C/CCSSC[C@@H](NC1=O)C(=O)N[C@H](Cc1ccccc1)C(=O)NCC(=O)O2

# System: OVCAR-4
# Assay: Growth inhibition of human OVCAR-4 cells measured after 48 hrs by sulforhodamine B assay
# Format: functional
# Settings: not given
# Procedure, shortened: as §1
row,GI50 [nM],Compound
1,27,CC(C)[C@H]1NC(=O)C[C@H]2/C=C/CCSSC[C@@H](NC1=O)C(=O)N[C@H](Cc1ccccc1)C(=O)NCC(=O)O2

# System: RXF 631
# Assay: Growth inhibition of human RXF 631 cells measured after 48 hrs by sulforhodamine B assay
# Format: functional
# Settings: not given
# Procedure, shortened: as §1
row,Compound,GI50 [nM]
1,CC(C)[C@H]1NC(=O)C[C@H]2/C=C/CCSSC[C@@H](NC1=O)C(=O)N[C@H](Cc1ccccc1)C(=O)NCC(=O)O2,7.9

# System: SF-295
# Assay: Growth inhibition of human SF-295 cells measured after 48 hrs by sulforhodamine B assay
# Format: functional
# Settings: not given
# Procedure, shortened: as §1
row,Compound,GI50 [nM]
1,CC(C)[C@H]1NC(=O)C[C@H]2/C=C/CCSSC[C@@H](NC1=O)C(=O)N[C@H](Cc1ccccc1)C(=O)NCC(=O)O2,21

# System: MKN-45
# Assay: Growth inhibition of human MKN-45 cells measured after 48 hrs by sulforhodamine B assay
# Format: functional
# Settings: not given
# Procedure, shortened: as §1
row,GI50 [nM],Compound
1,64,CC(C)[C@H]1NC(=O)C[C@H]2/C=C/CCSSC[C@@H](NC1=O)C(=O)N[C@H](Cc1ccccc1)C(=O)NCC(=O)O2

# System: SNB-78
# Assay: Growth inhibition of human SNB-78 cells measured after 48 hrs by sulforhodamine B assay
# Format: functional
# Settings: not given
# Procedure, shortened: as §1
row,Compound,GI50 [nM]
1,CC(C)[C@H]1NC(=O)C[C@H]2/C=C/CCSSC[C@@H](NC1=O)C(=O)N[C@H](Cc1ccccc1)C(=O)NCC(=O)O2,8.6

# System: A549
# Assay: Growth inhibition of human A549 cells measured after 48 hrs by sulforhodamine B assay
# Format: functional
# Settings: not given
# Procedure, shortened: as §1
row,GI50 [nM],Compound
1,3.4,CC(C)[C@H]1NC(=O)C[C@H]2/C=C/CCSSC[C@@H](NC1=O)C(=O)N[C@H](Cc1ccccc1)C(=O)NCC(=O)O2

# System: ACHN
# Assay: Growth inhibition of human ACHN cells measured after 48 hrs by sulforhodamine B assay
# Format: functional
# Settings: not given
# Procedure, shortened: as §1
row,GI50 [nM],Compound
1,24,CC(C)[C@H]1NC(=O)C[C@H]2/C=C/CCSSC[C@@H](NC1=O)C(=O)N[C@H](Cc1ccccc1)C(=O)NCC(=O)O2

# System: MDA-MB-231
# Assay: Growth inhibition of human MDA-MB-231 cells measured after 48 hrs by sulforhodamine B assay
# Format: functional
# Settings: not given
# Procedure, shortened: as §1
row,GI50 [nM],Compound
1,8.7,CC(C)[C@H]1NC(=O)C[C@H]2/C=C/CCSSC[C@@H](NC1=O)C(=O)N[C@H](Cc1ccccc1)C(=O)NCC(=O)O2

# System: MKN-28
# Assay: Growth inhibition of human MKN-28 cells measured after 48 hrs by sulforhodamine B assay
# Format: functional
# Settings: not given
# Procedure, shortened: as §1
row,GI50 [nM],Compound
1,78,CC(C)[C@H]1NC(=O)C[C@H]2/C=C/CCSSC[C@@H](NC1=O)C(=O)N[C@H](Cc1ccccc1)C(=O)NCC(=O)O2

# Reference: ChEMBL document CHEMBL4715745, “Synthesis and biological evaluation of novel FK228 analogues as potential isoform selective HDAC inhibitors” (Eur J Med Chem, 2016)
